# According to ChEMBL document CHEMBL1629577, “Activity of T-705 in a hamster model of yellow fever virus infection in comparison with that of a chemically related compound, T-1106” (Antimicrob Agents Chemother, 2009):
# pEC50: −log10 of the molar value. The source made the active and inactive calls. No cut-off for these calls is given here.
# How the values were obtained:
# Yellow fever virus [1] = experiment: Antiviral activity against Yellow fever virus 17D infected in African green monkey Vero cells assessed as inhibition of virus induced cytopathic effect by luciferase reporter gene assay; type: functional, cell-based
# Yellow fever virus [2] = experiment: Antiviral activity against Yellow fever virus 17D infected in African green monkey Vero cells assessed as reduction in virus yield; type: functional
# In short: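 Virus yield reduction in Vero cells infected with YFV 17D after compound exposure, with progeny virus titred by CCID50. The EC90 was averaged over separate experiments.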
# Yellow fever virus [3] = experiment: Antiviral activity against 10^2 CCID50 Yellow fever virus Jimenez infected in syrian golden hamster assessed as reduction in viral titer in liver at 32 mg/kg/day administered twice daily for 8 days started 6 days post infection by quantitative RT-PCR analysis; type: functional
# Yellow fever virus [4] = experiment: Antiviral activity against 10^2 CCID50 Yellow fever virus Jimenez infected in syrian golden hamster assessed as mean day of death […] at 32 mg/kg/day, po administered twice daily for 8 days started 4 hrs prior to viral infection relative to control; type: functional
# Yellow fever virus [5] = experiment: Antiviral activity against Yellow fever virus 17D infected in African green monkey Vero cells assessed as time required for inhibition of viral replication at 6400 uM up to 12 hrs post-viral infection; type: functional, cell-based
# Yellow fever virus [6] = experiment: Antiviral activity against 10^2 CCID50 Yellow fever virus Jimenez infected in syrian golden hamster assessed as mean day of death […] at 10 mg/kg/day, po administered twice daily for 8 days started 4 hrs prior to viral infection relative to control; type: functional
# Syrian golden hamster [7] = experiment: Toxicity in syrian golden hamster infected with 10^2 CCID50 Yellow fever virus Jimenez assessed as weight change at 32 mg/kg/day, po administered twice daily for 8 days started 4 hrs prior to viral infection relative to control; type: organism-based, Mesocricetus auratus; parameters: route oral; settings: in vivo
# Yellow fever virus [8] = experiment: Antiviral activity against 10^2 CCID50 Yellow fever virus Jimenez infected in syrian golden hamster assessed as serum ALT level at 32 mg/kg/day, po administered twice daily for 8 days started 4 hrs prior to viral infection; type: functional
# [9] = Selectivity index, ratio of CC50 for African green monkey vero cells to EC90 for Yellow fever virus 17D; type: toxicity, cell-based; settings: read-out: Selectivity Index
# In short: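 SI was calculated as the CC50 in uninfected Vero cells divided by the EC90 from the YFV 17D virus yield reduction assay in Vero cells.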
# Yellow fever virus [10] = experiment: Antiviral activity against 10^2 CCID50 Yellow fever virus Jimenez infected in syrian golden hamster assessed as serum survival of animal at 32 mg/kg/day, po administered twice daily for 8 days started 4 hrs prior to viral infection; type: functional, organism-based
# [11] = Cytotoxicity against African green monkey Vero cells by luciferase-based cell viability assay; settings: chlorocebus sabaeus
# In short: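 Uninfected Vero cells exposed to compound were assayed for ATP content by luminescence (Cell-Titer Glo) to derive the CC50.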
# Yellow fever virus [12] = experiment: Antiviral activity against Yellow fever virus 17D infected in African green monkey Vero cells assessed as inhibition of virus induced cytopathic effect by microscopic analysis; type: functional, cell-based
# Yellow fever virus [13] = experiment: Antiviral activity against Yellow fever virus 17D infected in African green monkey Vero cells assessed as inhibition of virus induced cytopathic effect […] by NR dye uptake assay; type: functional, cell-based
# Syrian golden hamster [14] = experiment: Toxicity in syrian golden hamster infected with 10^2 CCID50 Yellow fever virus Jimenez assessed as weight change at 400 mg/kg/day, po administered twice daily for 8 days started 4 hrs prior to viral infection relative to control; type: organism-based, Mesocricetus auratus; parameters: route oral; settings: in vivo
# Syrian golden hamster [15] = experiment: Toxicity in syrian golden hamster infected with 10^2 CCID50 Yellow fever virus assessed as weight change in surviving animals at 400 mg/kg/day, po BID administered for 8 days started 5 days post viral challenge; type: organism-based, Mesocricetus auratus; parameters: route oral; settings: in vivo
# Syrian golden hamster [16] = experiment: Toxicity in syrian golden hamster infected with 10^2 CCID50 Yellow fever virus Jimenez assessed as weight change at 400 mg/kg/day, po administered twice daily for 8 days started 2 day post viral infection; type: organism-based, Mesocricetus auratus; parameters: route oral; settings: in vivo
# Syrian golden hamster [17] = experiment: Toxicity in syrian golden hamster infected with 10^2 CCID50 Yellow fever virus Jimenez assessed as weight change at 400 mg/kg/day, po administered twice daily for 8 days started 4 day post viral infection; type: organism-based, Mesocricetus auratus; parameters: route oral; settings: in vivo
# Syrian golden hamster [18] = experiment: Toxicity in syrian golden hamster infected with 10^2 CCID50 Yellow fever virus Jimenez assessed as weight change at 100 mg/kg/day, po administered twice daily for 8 days started 4 hrs prior to viral infection; type: organism-based, Mesocricetus auratus; parameters: route oral; settings: in vivo
# Syrian golden hamster [19] = experiment: Toxicity in syrian golden hamster infected with 10^2 CCID50 Yellow fever virus assessed as weight change in non surviving animals at 400 mg/kg/day, po BID administered for 8 days started 4 days post viral challenge; type: organism-based, Mesocricetus auratus; parameters: route oral; settings: in vivo
# Syrian golden hamster [20] = experiment: Toxicity in syrian golden hamster assessed as weight change at 400 mg/kg/day, po BID administered for 8 days; type: organism-based, Mesocricetus auratus; parameters: route oral; settings: in vivo, 192 h
# In short: (§1)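 Uninfected toxicity-control hamsters, three per group, were dosed p.o. in 0.4% carboxymethyl cellulose twice daily, 12 h apart, for 8 days. Deaths were recorded daily. Body weights were taken at 0, 3 and 6 dpi.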
# Syrian golden hamster [21] = experiment: Toxicity in syrian golden hamster infected with 10^2 CCID50 Yellow fever virus assessed as weight change in non surviving animals at 400 mg/kg/day, po BID administered for 8 days started 5 days post viral challenge; type: organism-based, Mesocricetus auratus; parameters: route oral; settings: in vivo
# Syrian golden hamster [22] = experiment: Toxicity in syrian golden hamster assessed as number of animals alive at 400 mg/kg/day, po BID administered for 8 days; type: organism-based, Mesocricetus auratus; parameters: route oral; settings: in vivo, 192 h; in short: as §1
# Syrian golden hamster [23] = experiment: Toxicity in syrian golden hamster infected with 10^2 CCID50 Yellow fever virus Jimenez assessed as weight change at 200 mg/kg/day, po administered twice daily for 8 days started 4 hrs prior to viral infection relative to control; type: organism-based, Mesocricetus auratus; parameters: route oral; settings: in vivo
# Syrian golden hamster [24] = experiment: Toxicity in syrian golden hamster infected with 10^2 CCID50 Yellow fever virus Jimenez assessed as weight change at 400 mg/kg/day, po administered twice daily for 8 days started 5 day post viral infection; type: organism-based, Mesocricetus auratus; parameters: route oral; settings: in vivo
# Syrian golden hamster [25] = experiment: Toxicity in syrian golden hamster infected with 10^2 CCID50 Yellow fever virus Jimenez assessed as weight change at 400 mg/kg/day, po administered twice daily for 8 days started 1 day post viral infection; type: organism-based, Mesocricetus auratus; parameters: route oral; settings: in vivo
# Syrian golden hamster [26] = experiment: Toxicity in syrian golden hamster infected with 10^2 CCID50 Yellow fever virus Jimenez assessed as weight change at 400 mg/kg/day, po administered twice daily for 8 days started 3 day post viral infection; type: organism-based, Mesocricetus auratus; parameters: route oral; settings: in vivo
# Syrian golden hamster [27] = experiment: Toxicity in syrian golden hamster infected with 10^2 CCID50 Yellow fever virus assessed as weight change in surviving animals at 400 mg/kg/day, po BID administered for 8 days started 4 days post viral challenge; type: organism-based, Mesocricetus auratus; parameters: route oral; settings: in vivo
# Yellow fever virus [28] = experiment: Antiviral activity against 10^2 CCID50 Yellow fever virus Jimenez infected in syrian golden hamster assessed as serum ALT level at 10 mg/kg/day, po administered twice daily for 8 days started 4 hrs prior to viral infection; type: functional
# Yellow fever virus [29] = experiment: Antiviral activity against 10^2 CCID50 Yellow fever virus Jimenez infected in syrian golden hamster assessed as mean day of death […] at 50 mg/kg/day, po administered twice daily for 8 days started 4 hrs prior to viral infection relative to control; type: functional
# Syrian golden hamster [30] = experiment: Toxicity in syrian golden hamster infected with 10^2 CCID50 Yellow fever virus Jimenez assessed as weight change at 10 mg/kg/day, po administered twice daily for 8 days started 4 hrs prior to viral infection relative to control; type: organism-based, Mesocricetus auratus; parameters: route oral; settings: in vivo
# Yellow fever virus [31] = experiment: Antiviral activity against 10^2 CCID50 Yellow fever virus Jimenez infected in syrian golden hamster assessed as serum survival of animal at 50 mg/kg/day, po administered twice daily for 8 days started 4 hrs prior to viral infection; type: functional, organism-based
smiles,measurement,setting,value
NC(=O)c1nccn([C@@H]2O[C@H](CO)[C@@H](O)[C@H]2O)c1=O,pEC50,Yellow fever virus [1],2.58
same,EC90,Yellow fever virus [2],1110 µM
same,Activity,Yellow fever virus [3],85 IU/L
same,Time,Yellow fever virus [4],>21 days
same,Activity,Yellow fever virus [5],Active
same,Time,Yellow fever virus [6],8 days
same,Activity,Syrian golden hamster [7],0.2 g
same,Activity,Yellow fever virus [8],154 IU/L
same,selectivity ratio,[9],> 3.6
same,Activity,Yellow fever virus [10],Active
same,CC50,[11],> 4 mM
same,pEC50,Yellow fever virus [12],2.97
same,pEC50,Yellow fever virus [13],2.74
NC(=O)c1nc(F)c[nH]c1=O [FAVIPIRAVIR],Activity,Syrian golden hamster [14],5.2 g
same,Activity,Syrian golden hamster [15],-2.8 g
same,Activity,Syrian golden hamster [16],0 g
same,Activity,Syrian golden hamster [17],-3 g
same,Activity,Syrian golden hamster [18],-2.9 g
same,Activity,Syrian golden hamster [19],-18.5 g
same,Activity,Syrian golden hamster [20],5.3 g
same,Activity,Syrian golden hamster [21],-7.3 g
same,selectivity ratio,[9],> 19
same,Activity,Syrian golden hamster [22],Non-toxic
same,CC50,[11],> 6.37 mM
same,Activity,Syrian golden hamster [23],2.2 g
same,Activity,Syrian golden hamster [24],-4.5 g
same,Activity,Syrian golden hamster [25],-0.3 g
same,Activity,Syrian golden hamster [26],-4.1 g
same,Activity,Syrian golden hamster [27],2.2 g
NC(=O)c1ncn([C@@H]2O[C@H](CO)[C@@H](O)[C@H]2O)n1 [RIBAVIRIN],EC90,Yellow fever virus [2],690 µM
same,Activity,Yellow fever virus [28],103 IU/L
same,Time,Yellow fever virus [29],>21 days
same,Activity,Syrian golden hamster [30],2.4 g
same,selectivity ratio,[9],> 6
same,Activity,Yellow fever virus [31],Active
same,CC50,[11],> 4.1 mM
same,pEC50,Yellow fever virus [12],4.55
